Measured values from ChEMBL document CHEMBL5705892, “MK-2206, an allosteric Akt inhibitor, enhances antitumor efficacy by standard chemotherapeutic agents or molecular targeted drugs in vitro and in vivo” (Mol Cancer Ther, 2010).

Legend:
NCI-N87 [1] = test: Synergistic antiproliferative activity against lapatinib pretreated human NCI-N87 cells assessed as combination index at ED90 measured after 72 hrs by celltiter-glo assay; type: functional
NCI-H1299 [2] = test: Antiproliferative activity against human NCI-H1299 cells assessed as reduction in cell proliferation measured after 72 hrs by celltiter-glo assay; type: functional, cell-based; conditions: NCI-H1299, 72 h
How it was run: (§1)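 Cells in RPMI 1640 with 10% heat-inactivated FBS at 37°C and 5% CO₂ were seeded at 2 to 3 × 10³ per well. […] Growth was read as cellular ATP by CellTiter-Glo.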

A2780 [3] = test: Cell cycle arrest in human A2780 cells assessed as increase in accumulation of cells at sub-G1 phase measured after 72 hrs in presence of 5-FU by propidium iodide staining based flow cytometry; type: functional
A2780 [4] = test: Cell cycle arrest in human A2780 cells assessed as increase in accumulation of cells at sub-G1 phase at 0.12 to 3 umol/L measured after 72 hrs in presence of carboplatin by propidium iodide staining based flow cytometry relative to control; type: functional; conditions: dose 0.12-3 µmol/L, at 0.12 to 3 µM
NCI-H1299 [5] = test: Synergistic antiproliferative activity against human NCI-H1299 cells assessed as combination index at ED50 measured after 72 hrs in presence of erlotinib by celltiter-glo assay; type: functional
[6] = In vivo inhibition of ERK phosphorylation at T202/Y204 residues in human NCI-H292 cells xenografted mouse at 120 mg/kg, po administered as single dose measured after 12 hrs by Western blot analysis relative to control; type: functional
NCI-N87 [7] = test: Synergistic antiproliferative activity against lapatinib pretreated human NCI-N87 cells assessed as combination index at ED75 measured after 72 hrs by celltiter-glo assay; type: functional
NCI-H460 = test: Synergistic antiproliferative activity against human NCI-H460 cells assessed as combination index at ED50 measured after 72 hrs in presence of camptothecin by celltiter-glo assay; type: functional
NCI-H1299 [8] = test: Synergistic antiproliferative activity against human NCI-H1299 cells assessed as fold change in erlotinib IC50 at 1 umol/L measured after 72 hrs in presence of erlotinib by celltiter-glo assay relative to erlotinib alone; type: functional; conditions: dose 1 µmol/L
BT-20 = test: Synergistic antiproliferative activity against human BT-20 cells assessed as combination index at ED90 measured after 72 hrs in presence of docetaxel by celltiter-glo assay; type: functional
How it was run: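 Cells grown in RPMI 1640 with 10% heat-inactivated FBS at 37°C, 5% CO₂. Seeded at 2 to 3 × 10³ per well; drugs added 24 h later. […] Viability read as cellular ATP by CellTiter-Glo. CI calculated by Chou–Talalay from median-effect plots at ED50, ED75 and ED90.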

A2780 [9] = test: Cell cycle arrest in human A2780 cells assessed as increase in accumulation of cells at sub-G1 phase measured after 72 hrs in presence of gemcitabine by propidium iodide staining based flow cytometry; type: functional
HCC1954 = test: Antiproliferative activity against human HCC1954 cells assessed as reduction in cell proliferation measured after 72 hrs by celltiter-glo assay; type: functional, cell-based; conditions: HCC1954, 72 h; how it was run: as §1

SMILES: Cl.NC1(c2ccc(-c3nc4ccn5c(=O)[nH]nc5c4cc3-c3ccccc3)cc2)CCC1
- CI90 (NCI-N87 [1]): 0.18
- IC50 (NCI-H1299 [2]): 27 µM
- Activity (A2780 [3]): Dose-Dependent Effect
- Activity (A2780 [4]): >40%
- CI50 (NCI-H1299 [5]): 0.28
- inhibition in vivo at 120 mg/kg [6]: 27.7%
- CI75 (NCI-N87 [7]): 0.18
- CI50 (NCI-H460): 0.39
- Ratio IC50 (NCI-H1299 [8]): >7.9
- CI90 (BT-20): 0.5
- Activity (A2780 [9]): Dose-Dependent Effect
- IC50 (HCC1954): 2.9 µM
